Published values from different studies.
Target: Mitogen-activated protein kinase 14 (MAPK14, Homo sapiens, UniProt Q16539)

For O=C1CCc2cc(Nc3cc(OC4CCOCC4)c([N+](=O)[O-])cc3Cl)ccc2N1, the remaining binding was 100% (cell-free assay; competition with immobilised ligand; 1 µM).
CCN1CCN(Cc2ccc(C(=O)Nc3ccc(C)c(Oc4ccc5c(c4)CC(=O)N5)c3)cc2C(F)(F)F)CC1 gave a remaining binding of 18% (binding; competition with immobilised ligand; 1 µM).
For CC(=O)Nc1c(C(C)=O)c(=O)n(C)c2nc(-c3ccc(Cl)cc3Cl)c(-c3ccc(Cl)cc3)cc12, the remaining binding was 100% (cell-free assay; competition with immobilised ligand; 1 µM).
The remaining binding of Cc1cnc(Nc2ccc(C(=O)N3CCC(N4CCCC4)CC3)cc2)nc1-c1cc2ccccc2s1 is reported as 100% (binding; competition with immobilised ligand; 1 µM).
With CN(C)c1ncc(F)c(-c2cnn3ncccc23)n1 the remaining binding was 100% (binding; 1 µM).
O=C(NCC1CCOCC1)c1n[nH]cc1NC(=O)c1c(F)cccc1F has a remaining binding of 100% (binding; competition with immobilised ligand; 1 µM).
CN(CCCC(F)(F)F)c1nccc(-c2cnn3ncccc23)n1 has a remaining binding of 100% (binding; 1 µM).
c1cncc(-c2cccc(Nc3nccc(NC4CCCCC4)n3)c2)c1 has a remaining binding of 85% (binding; competition with immobilised ligand; 10 µM).
For O=C(c1ccc(Nc2ncc(Cl)c(-c3ccc(Cl)s3)n2)cc1)N1CCC(N2CCCC2)CC1, the remaining binding was 91% (binding; competition with immobilised ligand; 1 µM).
For O=C(Nc1ccc(Oc2ccc(F)cc2)cc1)N1CCc2ncccc2[C@H]1c1ccc(F)cc1, the remaining binding was 100% (cell-free assay; competition with immobilised ligand; 1 µM).
For C[C@@H]1CCN(c2nccc(-c3cnn4ncccc34)n2)C1, the remaining binding was 100% (binding; 1 µM).
For O=C(c1ccc(Nc2ncc(Cl)c(-c3cc4ccccc4s3)n2)cc1)N1CCC(N2CCCC2)CC1, the remaining binding was 100% (binding; competition with immobilised ligand; 1 µM).
The remaining binding of CNC(=O)[C@@H]1CC[C@@H](n2c(-c3ccc4cnccc4c3)nc3ccc(C(=O)NCc4cccc(C(N)=O)c4)cc32)C1 is reported as 99% (binding; competition with immobilised ligand; 1 µM).
For CN(c1nccc(-c2cnn3ncccc23)n1)C1CC1, the remaining binding was 100% (binding; 1 µM).
For N#Cc1ccccc1CSc1nnc2c(n1)[nH]c1ccccc12, the remaining binding was 100% (binding; competition with immobilised ligand; 10 µM).
For COc1cc(-c2cn(C3CCc4ccccc4N(CC(F)(F)F)C3=O)nn2)ccc1-n1ccc(C)n1 (stereo not shown), the remaining binding was 94% (cell-free assay; competition with immobilised ligand; 1 µM).
With c1cnn2ncc(-c3ccnc(N4CCC45COC5)n3)c2c1 the remaining binding was 87% (binding; 1 µM).
CC(=O)c1c(NS(C)(=O)=O)c2cc(-c3ccc(Cl)cc3)c(-c3ccc(Cl)cc3Cl)nc2n(C)c1=O gave a remaining binding of 100% (cell-free assay; competition with immobilised ligand; 1 µM).
The remaining binding of COc1cnc(Nc2cccc(S(N)(=O)=O)c2)nc1N1CCN(c2ccccc2)CC1 is reported as 100% (binding; competition with immobilised ligand; 1 µM).
CNCc1ccccc1-c1csc([C@H](C)Nc2nc(C)nc3cc(OC)c(OC)cc23)c1 has a remaining binding of 100% (cell-free assay; competition with immobilised ligand; 1 µM).
C[C@@H]1CN(c2ccc3ncc(-c4ccc5[nH]nc(C6CC6)c5c4)n3n2)C[C@H](C)O1 gave a remaining binding of 100% (binding; competition with immobilised ligand; 0.5 µM).
O=C(O)[C@H]1[C@H](Cn2nnc3ccccc3c2=O)CC[C@@H]1C(=O)c1ccc(OCCC2CCOCC2)cc1 has a remaining binding of 85% (cell-free assay; competition with immobilised ligand; 1 µM).
With N[C@@H]1CCN(c2nccc(-c3cnn4ncccc34)n2)C1 the remaining binding was 100% (binding; 1 µM).
With COc1ccc2cc(OCC3(C(=O)O)CN(C(=O)c4ccc(F)cc4)C3)ccc2c1 the remaining binding was 100% (cell-free assay; competition with immobilised ligand; 1 µM).
The remaining binding of CN(C)c1nccc(-c2cnn3ncccc23)n1 is reported as 91% (binding; 1 µM).
